Experimental findings from ChEMBL document CHEMBL4130403, “Thermoactinoamide A, an Antibiotic Lipophilic Cyclopeptide from the Icelandic Thermophilic Bacterium Thermoactinomyces vulgaris” (2017) are described below.

Experiment [1] has as its system Klebsiella pneumoniae. The experiment is described as follows: Antibacterial activity against Klebsiella pneumoniae ATCC 11296 up to 140 uM measured after overnight incubation. The experiment is classed as functional, organism-based. The settings on record: Klebsiella pneumoniae subsp. ozaenae. Summed up:
(§1)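 Liquid growth inhibition in 96-well microplates. Each strain was precultured overnight in Luria Bertoni at 37 °C with stirring, then diluted to 0.03 OD at 620 nm. 200 μL of this suspension was added to wells holding 2-fold serial dilutions of peptide. Plates were incubated overnight at 34 °C with shaking at 450 rpm and read at 620 nm. MIC, run in triplicate, is the lowest concentration giving complete growth inhibition.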

Experiment [2] concerns Bacillus cereus. Description: Antibacterial activity against Bacillus cereus ATCC 14579 up to 140 uM measured after overnight incubation. The experiment is classed as functional, organism-based. Summed up:
as §1

In a further experiment the test system is Staphylococcus aureus. The experiment is described as follows: Antibacterial activity against Staphylococcus aureus ATCC 6538 measured after overnight incubation. The class given is functional. In outline: as §1
The test system of experiment [3] is Enterococcus faecalis. The experiment is described as follows: Antibacterial activity against Enterococcus faecalis ATCC 29212 up to 140 uM measured after overnight incubation. The class given is functional, organism-based. In outline: as §1
The subject of experiment [4] is Pseudomonas aeruginosa. Description: Antibacterial activity against Pseudomonas aeruginosa ATCC 13388 up to 140 uM measured after overnight incubation. The experiment is classed as functional, organism-based. Summed up: as §1
For experiment [5], the system named is Escherichia coli. Description: Antibacterial activity against Escherichia coli ATCC 8739 up to 140 uM measured after overnight incubation. The experiment is classed as functional, organism-based. In outline: as §1
Experiment [6] has as its system Enterococcus faecalis. Description: Antibacterial activity against Enterococcus faecalis ATCC 29212 measured after overnight incubation. The class given is functional. In outline:
as §1

The subject of experiment [7] is Klebsiella pneumoniae. Description: Antibacterial activity against Klebsiella pneumoniae ATCC 11296 measured after overnight incubation. The experiment is classed as functional, Klebsiella pneumoniae subsp. ozaenae. Summed up:
as §1

The test system of experiment [8] is Escherichia coli. Description: Antibacterial activity against Escherichia coli ATCC 8739 measured after overnight incubation. The experiment is classed as functional. In outline:
as §1

The subject of experiment [9] is Bacillus cereus. Description: Antibacterial activity against Bacillus cereus ATCC 14579 measured after overnight incubation. The experiment is classed as functional, organism-based. In outline:
(§2)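 Broth microdilution (liquid growth inhibition) in 96-well plates. Overnight Luria Bertoni preculture from one colony at 37 °C with stirring, adjusted to OD620 0.03; 200 μL suspension added to 2-fold serial dilutions of peptide. Plates incubated overnight at 34 °C with shaking (450 rpm), read at OD620. MIC = lowest concentration giving complete growth inhibition; triplicate; gentamicin positive control.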

For experiment [10], the system named is Pseudomonas aeruginosa. Description: Antibacterial activity against Pseudomonas aeruginosa ATCC 13388 measured after overnight incubation. The class given is functional, organism-based. In outline:
as §2

Converted amounts (≈) assume the structure as drawn. The source made the active and inactive calls. No cut-off for these calls is given here.

A word on the MIC: it is the least concentration at which growth counts as inhibited. Read a low MIC as greater potency. Regarding `CC[C@H](C)[C@H]1NC(=O)[C@H](CC(C)C)NC(=O)[C@@H](CC(C)C)NC(=O)[C@H](CC(C)C)NC(=O)[C@H](C(C)C)NC(=O)[C@@H](Cc2ccc(O)cc2)NC1=O`, the outcome in the experiment on Klebsiella pneumoniae [1], with Bacillus cereus [2], in the experiment with Enterococcus faecalis [3], in the experiment with Pseudomonas aeruginosa [4] and in the experiment on Escherichia coli [5] was inactive. Moreover, the MIC against Staphylococcus aureus was found to be 35 µM (≈ 25 µg/mL).

For `CC1(C)S[C@@H]2[C@H](NC(=O)[C@H](N)c3ccccc3)C(=O)N2[C@H]1C(=O)O` [AMPICILLIN], the MIC in the experiment with Enterococcus faecalis [6] was 4.59 µM (≈ 1.6 µg/mL); against Staphylococcus aureus, 0.11 µM (≈ 0.0384 µg/mL).

As for `O=C(N[C@H](CO)[C@H](O)c1ccc([N+](=O)[O-])cc1)C(Cl)Cl` [CHLORAMPHENICOL], the minimum inhibitory concentration (MIC) with Klebsiella pneumoniae [7] was 3.17 µM (≈ 1.02 µg/mL); against Escherichia coli [8], 19.3 µM (≈ 6.24 µg/mL).

On to GENTAMICIN, for which the figures for the MIC against Bacillus cereus [9] and with Pseudomonas aeruginosa [10] were 17.2 µM and 10.5 µM, respectively.
